For 5 compounds, IC50 and Control results are on record in ChEMBL document CHEMBL1127580 (J Med Chem, 1994).

The IC50 is the concentration at which inhibition is half-maximal.

Structures are written as SMILES.

Sequence of Sodium-dependent dopamine transporter (P23977 whole entry): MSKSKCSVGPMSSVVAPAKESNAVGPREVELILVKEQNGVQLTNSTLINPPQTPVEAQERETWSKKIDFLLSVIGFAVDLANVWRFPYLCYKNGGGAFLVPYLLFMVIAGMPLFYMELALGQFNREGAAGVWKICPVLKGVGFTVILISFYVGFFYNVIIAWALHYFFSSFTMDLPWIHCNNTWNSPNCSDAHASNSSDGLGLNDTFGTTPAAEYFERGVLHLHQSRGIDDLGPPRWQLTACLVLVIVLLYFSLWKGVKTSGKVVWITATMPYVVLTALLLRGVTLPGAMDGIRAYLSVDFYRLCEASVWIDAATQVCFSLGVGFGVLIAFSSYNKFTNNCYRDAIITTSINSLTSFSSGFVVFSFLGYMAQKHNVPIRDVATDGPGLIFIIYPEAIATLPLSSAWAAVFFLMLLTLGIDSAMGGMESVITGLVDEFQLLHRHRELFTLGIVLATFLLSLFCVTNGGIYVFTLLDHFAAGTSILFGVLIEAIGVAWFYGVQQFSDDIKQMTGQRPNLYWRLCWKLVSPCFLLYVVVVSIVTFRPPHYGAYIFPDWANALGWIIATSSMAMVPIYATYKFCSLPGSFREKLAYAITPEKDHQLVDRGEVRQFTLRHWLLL

The species named for the first assay is Rattus norvegicus. The assay can be described thus: Tested for inhibition of [3H]dopamine uptake into rat striatal synaptosomes. The format is functional. Particulars: Brain.
In turn, `COC(=O)C1C(OC(=O)Nc2cccc(N=C=S)c2)C[C@H]2CCC1N2C` (some centres undefined) returned an IC50 of 4900 nM.

A further assay addresses Sodium-dependent dopamine transporter (Rattus norvegicus) (UniProt P23977). The experiment in a line: Inhibitory effect of [3H]cocaine binding when pre incubation was conducted under reduced lighting. Set-up: concentration or dose not given beside the values.
Conditions: not given
The gist of the method: (§1)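 Ligand (final 100 μM or as indicated, in DMSO or H2O) or vehicle preincubated 5 min with rat striatal membranes, either under reduced lighting or 4 in. from a UV source. […] Remaining binding expressed as percent of control.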
In turn, `COC(=O)C1C(OC(=O)Nc2ccc(N=C=S)cc2)C[C@H]2CCC1N2C` (some centres undefined) gave a Control of 12.3%.
The same measure, in the same setting: under `COC(=O)C1C(OC(=O)Nc2cccc(N=C=S)c2)C[C@H]2CCC1N2C` (some centres undefined) stands 33.4%; under `COC(=O)[C@@H]1C2CC[C@@H](C[C@@H]1OC(=O)c1ccccc1)N2C` (single isomer, unassigned) [COCAINE], 138%.
Same read-out and setting: the result for `COC(=O)C1C(OC(=O)Nc2ccc(N=[N+]=[N-])cc2)C[C@H]2CCC1N2C` (some centres undefined) reads 86.3%; that for `COC(=O)C1C(OC(=O)Nc2cccc(N=[N+]=[N-])c2)C[C@H]2CCC1N2C` (some centres undefined), 102%.

For a further assay, the species on record is Rattus norvegicus. The experiment in a line: Tested for inhibition of [3H]-dopamine uptake into rat striatal synaptosomes. In kind it is functional. Particulars: Brain.
For `COC(=O)C1C(OC(=O)Nc2ccc(N=C=S)cc2)C[C@H]2CCC1N2C` (some centres undefined), half-maximal inhibition (IC50) was put at 490 nM.
The same measure, in the same setting: the result for `COC(=O)[C@@H]1C2CC[C@@H](C[C@@H]1OC(=O)c1ccccc1)N2C` (single isomer, unassigned) [COCAINE] reads 210 nM.
The same measure, in the same setting: the result for `COC(=O)C1C(OC(=O)Nc2ccc(N=[N+]=[N-])cc2)C[C@H]2CCC1N2C` (some centres undefined) reads 1180 nM.
The same measure, in the same setting: the result for `COC(=O)C1C(OC(=O)Nc2cccc(N=[N+]=[N-])c2)C[C@H]2CCC1N2C` (some centres undefined) reads 3900 nM.

The next assay concerns the target Sodium-dependent dopamine transporter (Rattus norvegicus, UniProt P23977). The assay can be described thus: Tested for inhibition of [3H]cocaine binding to rat striatal P2 membranes. The format is cell membranes, Membrane.
Conditions: not given
The gist of the method: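 Fresh rat striatal P2 membranes in 10 mM Na2HPO4/0.25 M sucrose, pH 7.4, 200 μg protein. Filtration on PEI-soaked GF/B filters.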
The compound `COC(=O)C1C(OC(=O)Nc2ccc(N=C=S)cc2)C[C@H]2CCC1N2C` (some centres undefined) had an IC50 of 260 nM.
Same read-out and setting: under `COC(=O)C1C(OC(=O)Nc2cccc(N=C=S)c2)C[C@H]2CCC1N2C` (some centres undefined) stands 960 nM; under `COC(=O)C1C(OC(=O)Nc2ccc(N=[N+]=[N-])cc2)C[C@H]2CCC1N2C` (some centres undefined), 1000 nM.
Still for that read-out and setting: under `COC(=O)C1C(OC(=O)Nc2cccc(N=[N+]=[N-])c2)C[C@H]2CCC1N2C` (some centres undefined) stands 630 nM.

In a further assay the target is Sodium-dependent dopamine transporter (Rattus norvegicus) (UniProt P23977). The assay can be described thus: Inhibitory effect of [3H]cocaine binding when pre incubation was conducted under ultraviolet light. Also on record: concentration or dose not given beside the values.
Sequence of Sodium-dependent dopamine transporter (Rattus norvegicus) (P23977 whole entry): as above
Conditions: not given
In a few lines: as §1
On to `COC(=O)C1C(OC(=O)Nc2ccc(N=C=S)cc2)C[C@H]2CCC1N2C` (some centres undefined), for which the Control came to 18.5%.
Take `COC(=O)C1C(OC(=O)Nc2cccc(N=C=S)c2)C[C@H]2CCC1N2C` (some centres undefined): the Control was 29.1%.
The same measure, in the same setting: under `COC(=O)[C@@H]1C2CC[C@@H](C[C@@H]1OC(=O)c1ccccc1)N2C` (single isomer, unassigned) [COCAINE] stands 74.1%; under `COC(=O)C1C(OC(=O)Nc2ccc(N=[N+]=[N-])cc2)C[C@H]2CCC1N2C` (some centres undefined), 32.5%.
Still for that read-out and setting: the result for `COC(=O)C1C(OC(=O)Nc2cccc(N=[N+]=[N-])c2)C[C@H]2CCC1N2C` (some centres undefined) reads 39.1%.
